This is a sample that favours compounds with a hit; in the whole collection about 2% have one here.
CRFR2-BP ag: agonists of CRF-BP/CRF-R2 complex, primary screen, cell-based, HEK293, calcium dye fluorescence, uHTS. CRF-binding protein / CRF receptor 2 complex (human). calcium dye fluorescence (FLIPR); percent of saturating CRF peptide response. AID 588473, 2011. activation, % at 13.2 µM. 350,000 compounds, 0.46% hits;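 active means activation of at least 50%, plus an integration ratio under a set limit after plate pattern correction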
zfTRPN1 agonist: zebrafish TRPN1 channel agonists, primary screen, cell-based, HEK293, calcium fluorescence. HEK293 zebrafish TRPN1-YFP, Fluo-8 calcium fluorescence; 100% = response to 87 µM carbachol. activation, % at 3 µM. 220,000 compounds, 0.18% hits. AID 1424, 2008;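 active means activation above its plate's cutoff, the mean activation of test wells on that plate plus 3 SD, cut at about 19% in these data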
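Assay system: Zebrafish TRPN1-YFP in HEK293 cells | Incubation: Dye loading 1 h at 37 °C, then 30 min room temperature | Measured by: Kinetic Fluo-8 fluorescence, ex 470-495, em 515-575 nm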
CRFR2-BP antag: antagonists of CRF-BP/CRF-R2 complex, primary screen, cell-based, HEK293, calcium dye fluorescence, uHTS; inhibition, % at 11.8 µM; 350,000 compounds, 0.59% hits; AID 588475, 2011; CRF-induced calcium fluorescence;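 active means inhibition of the ligand-induced calcium signal above about 50% at the single tested concentration, limit read from the data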
GPR7 antag: GPR7 receptor antagonists, primary screen, cell-based, fluorescence, single concentration; Neuropeptides B/W receptor type 1 (Homo sapiens), P48145; GPR7-expressing cells, fluorescence antagonist assay; inhibition, % at 4.4 µM; 290,000 compounds, 1.1% hits; in the data active means inhibition above about 16%, passing the limit was not always enough;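 further: cells stimulated with the agonist NPW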
TRPML3 ag: human TRPML3 channel agonists, primary screen, cell-based, HEK293 TRPML3-YFP, Fluo-8 calcium fluorescence, 3 µM; Mucolipin-3 (Homo sapiens), Q8TDD5; 100% = the carbachol control signal; 220,000 compounds, 0.29% hits; activation, % at 3 µM;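 active means activation above its plate's cutoff, the mean activation of the plate's test wells plus 3 SD, cut at about 12% in these data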
Target sequence (Q8TDD5 whole entry, looked up): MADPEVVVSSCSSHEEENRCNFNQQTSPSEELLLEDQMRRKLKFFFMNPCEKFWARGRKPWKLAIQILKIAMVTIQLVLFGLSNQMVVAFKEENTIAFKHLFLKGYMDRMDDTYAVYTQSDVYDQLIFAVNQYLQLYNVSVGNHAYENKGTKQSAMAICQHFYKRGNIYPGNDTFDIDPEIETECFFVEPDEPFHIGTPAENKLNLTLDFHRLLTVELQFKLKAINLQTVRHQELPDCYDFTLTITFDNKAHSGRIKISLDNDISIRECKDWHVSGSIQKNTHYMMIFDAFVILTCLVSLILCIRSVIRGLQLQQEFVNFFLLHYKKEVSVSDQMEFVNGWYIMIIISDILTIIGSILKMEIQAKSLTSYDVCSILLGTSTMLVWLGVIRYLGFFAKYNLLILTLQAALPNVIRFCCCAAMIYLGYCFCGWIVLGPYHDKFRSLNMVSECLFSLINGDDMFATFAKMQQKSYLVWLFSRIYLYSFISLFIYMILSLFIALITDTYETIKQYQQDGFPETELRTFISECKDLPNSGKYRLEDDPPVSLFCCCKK
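Test system – HEK293 line with stable expression of human TRPML3-YFP channel · Control set – carbachol 87 µM final as high control (100%), DMSO as low control (0%) · Signal – Fluo-8 calcium dye fluorescence, ex 470-495, em 515-575 nm · Incubation – 1-h 37 °C dye load, 5-s basal, 120-s post-compound reads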
Numbers stand for hits; 0 = inactive; - = not tested or not shown.

SMILES | CRFR2-BP ag | zfTRPN1 agonist | CRFR2-BP antag | GPR7 antag | TRPML3 ag
CC1CN(C(c2ccco2)c2sc3ncnn3c2O)CC(C)O1 (configuration not stated) | 0 | 0 | 82 | 0 | 0
CC(CC(=O)O)CC(=O)Nc1cc([N+](=O)[O-])ccc1O (configuration not stated) | 0 | 0 | 0 | 0 | 0
C[C@@H]1CN([C@H](C)CO)C(=O)c2cc(NS(=O)(=O)c3cn(C)cn3)ccc2O[C@@H]1CN(C)S(C)(=O)=O | 0 | - | 0 | - | -
Nc1ccn(C2CCCO2)c(=O)n1 (configuration not stated) | 0 | - | 0 | - | -
COc1ccc(/C=N/Nc2ccc([N+](=O)[O-])cc2)cc1Cn1cc([N+](=O)[O-])cn1 | 0 | 0 | 0 | 0 | 0
O=P(c1ccccc1)(c1ccccc1)c1cc(Br)cc(Br)c1OCCO | 0 | - | 0 | 0 | -
CCOc1cc(/C=C/C(=O)c2ccc(OC)c(CN3CCOCC3)c2)cc(Br)c1O | 58.2 | - | 0 | 0 | -
CCOc1cc(Br)c(C(C)NC(=O)c2cccnc2)cc1OCC (configuration not stated) | 0 | - | 0 | - | -
CCOC(=O)c1cc(C)sc1NC(=O)CCC(=O)O | 0 | 0 | 58.8 | 0 | 0
O=S(=O)(Nc1nc2ccccc2nc1Nc1ccc(N2CCOCC2)cc1)c1cc(Cl)ccc1Cl | 51.0 | 0 | 0 | 0 | 0
Cc1ccsc1C1NC(=O)c2c(sc3c2CCN(C)C3)N1 (configuration not stated) | 65.2 | 0 | 0 | 0 | 0
COc1ccc2[nH]c3c(=O)n(CCCC(=O)NC4CCC(C)CC4)c(=S)[nH]c3c2c1 (configuration not stated) | 0 | - | 0 | 0 | -
Cc1noc(C)c1COc1ccc(CC(=O)NCc2ccccc2)cc1 | 0 | 0 | 0 | 17.9 | 0
O=C(NCCS(=O)(=O)NCc1cccs1)c1ccccc1 | 0 | - | 0 | - | -
Cn1c(=O)n(C)c2cc(S(=O)(=O)Nc3cc(Cl)ccc3O)ccc21 | 0 | 0 | 103 | 0 | 0
O=C(c1ccco1)N1CCN=C1SCc1c(F)cccc1Cl | 0 | 0 | 0 | 0 | 0
c1csc(-c2csc3nc(CN4CCOCC4)nc(NCc4ccc5c(c4)OCO5)c23)c1 | 0 | 0 | 0 | 19.1 | 0
O=C(N1CCc2cc(S(=O)(=O)NC[C@H]3O[C@@H](n4ccc(=O)[nH]c4=O)[C@H](O)[C@@H]3O)ccc2C1)C(F)(F)F | 0 | - | 0 | - | -
c1ccc(C(c2nnnn2Cc2cccs2)N2CCN(C3CCCC3)CC2)cc1 (configuration not stated) | 0 | 0 | 65.1 | 0 | 0
CC(=O)Nc1ccc(NC(=O)C(C)OC(=O)[C@@H]2CCCN2C(=O)c2cccs2)cc1 (some centres not stated) | 0 | - | 0 | - | -
Cc1cc(N2CCCC2)c(F)cc1/C=C\[N+](=O)[O-] | 120.5 | 0 | 0 | 0 | 0
COc1ccc(NC2CCCN(C(=O)CN3CCOC3=O)C2)cc1 (configuration not stated) | 0 | - | 0 | 0 | -
CCOC(=O)c1cc(C#N)c(N2CCN(c3ccccn3)CC2)nc1-c1ccccc1 | 0 | 0 | 54.2 | 0 | 0
O=C1NC2(CCN(Cc3ccccc3)CC2)Oc2ccccc21 | 0 | 0 | 0 | 0 | 0
Nc1nc(Nc2ccccc2F)sc1C(=O)c1ccccc1 | 0 | - | 0 | 0 | -
SMILES | CRFR2-BP ag | zfTRPN1 agonist | CRFR2-BP antag | GPR7 antag | TRPML3 ag
CN1CCN(CCCNC(=O)CCC(=O)N2CCOc3ccccc32)CC1 | 0 | - | 0 | 0 | -
CCCOc1ccc(C(F)(F)F)cc1NC(=O)CCc1c(C)noc1C | 0 | - | 0 | - | -
Cc1ccc(N(C(=O)Cn2nnc(-c3ccccc3)n2)C(C(=O)NC2CCCCC2)c2ccccn2)cc1C (configuration not stated) | 0 | 0 | 55.9 | 0 | 0
N#Cc1c(-c2ccc(F)cc2)cc(-c2ccccc2)nc1SCC(=O)NCC(=O)O | 61.9 | 0 | 0 | 0 | 0
CCOC(=O)c1c(NC(=O)C2CC(Cl)=CCC2C(=O)O)sc2c1CCCCC2 (configuration not stated) | 0 | - | 0 | 0 | -
CCOc1ccc(N2CC(C(=O)Nc3cccc(C(=O)NC4CC4)c3)CC2=O)cc1 (configuration not stated) | 0 | - | 0 | - | -

Compound activity as filed in PubChem.
